Data published in ChEMBL document CHEMBL4406856, “Structure based design, synthesis and in vitro antitumour activity of tiazofurin stereoisomers with nitrogen functions at the C-2' or C-3' positions” (Eur J Med Chem, 2019).
pIC50: −log10 of the molar value. Calls of active or inactive are those of the source. The calls are words filed in the database; no cut-off is given here.

How the values were obtained:
K562 [1] = assay: Induction of apoptosis in human K562 cells incubated for 24 hrs by annexin V FITC and propidium iodide staining based flow cytometry relative to control; format: functional; parameters: concentration or dose not given beside the values
K562 [2] = assay: Potency index, ratio of tiazofurin IC50 to compound IC50 for cytotoxicity against human K562 cells incubated for 72 hrs by MTT assay; format: functional
HeLa [3] = assay: Potency index, ratio of tiazofurin IC50 to compound IC50 for cytotoxicity against human HeLa cells incubated for 72 hrs by MTT assay; format: functional
K562 [4] = assay: Potency index, ratio of doxorubicin IC50 to compound IC50 for cytotoxicity against human K562 cells incubated for 72 hrs by MTT assay; format: functional
K562 [5] = assay: Cell cycle arrest in human K562 cells assessed as accumulation in G2/M phase incubated for 72 hrs by propidium iodide staining based flow cytometry (reference value: 15.45%); format: functional
Outline: (§1)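 Exponentially growing K562 cells treated for 24 or 72 h, untreated cells as control; cells stained with propidium iodide and DNA content read by flow cytometry. Phase distribution (subG1, G0/G1, S, G2/M) taken from one-parameter histograms, subG1 scored as hypodiploid, apoptotic cells.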

K562 [6] = assay: Cell cycle arrest in human K562 cells assessed as accumulation in S phase incubated for 72 hrs by propidium iodide staining based flow cytometry (reference value: 36.05%); format: functional; outline: as §1
K562 [7] = assay: Cell cycle arrest in human K562 cells assessed as accumulation in G0/G1 phase incubated for 72 hrs by propidium iodide staining based flow cytometry (reference value: 45.43%); format: functional; outline: as §1
K562 [8] = assay: Cell cycle arrest in human K562 cells assessed as accumulation in SubG1 phase incubated for 72 hrs by propidium iodide staining based flow cytometry (reference value: 3.07%); format: functional; outline: as §1
K562 [9] = assay: Induction of apoptosis in human K562 cells incubated for 72 hrs by annexin V FITC and propidium iodide staining based flow cytometry relative to control; format: functional; parameters: concentration or dose not given beside the values
Outline: (§2)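 K562 cells treated for 72 h, stained with Annexin V-FITC/propidium iodide and analysed by flow cytometry. Apoptotic, necrotic and live fractions scored as percent of gated cells; specific apoptosis and specific necrosis calculated from these counts.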

K562 [10] = assay: Induction of necrosis in human K562 cells incubated for 72 hrs by annexin V FITC and propidium iodide staining based flow cytometry relative to control; format: functional; parameters: concentration or dose not given beside the values; outline: as §2
K562 [11] = assay: Induction of apoptosis in human K562 cells assessed as Bcl2 level incubated for 72 hrs by Western blot analysis (reference value: 100%); format: functional
Outline: (§3)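 K562 cells treated for 72 h; Bcl-2, BAX, caspase 3 precursor (32 kDa), caspase 3 active subunit (18 kDa) and PARP (112 and 85 kDa) measured by Western blot and expressed as % of untreated control.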

K562 [12] = assay: Induction of apoptosis in human K562 cells assessed as Bax level incubated for 72 hrs by Western blot analysis (reference value: 100%); format: functional; outline: as §3
K562 [13] = assay: Induction of apoptosis in human K562 cells assessed as 32 kDa Caspase 3 precursor level incubated for 72 hrs by Western blot analysis (reference value: 100%); format: functional; outline: as §3
K562 [14] = assay: Induction of apoptosis in human K562 cells assessed as 18 kDa Caspase 3 active subunit level incubated for 72 hrs by Western blot analysis (reference value: 100%); format: functional; outline: as §3
K562 [15] = assay: Induction of apoptosis in human K562 cells assessed as 112 kDa PARP level incubated for 72 hrs by Western blot analysis (reference value: 100%); format: functional; outline: as §3
K562 [16] = assay: Induction of apoptosis in human K562 cells assessed as 85 kDa PARP level incubated for 72 hrs by Western blot analysis (reference value: 100%); format: functional; outline: as §3
K562 [17] = assay: Induction of apoptosis in human K562 cells assessed as reduction in cell membrane integrity at cytotoxic IC50 incubated for 72 hrs by acridine orange and ethidium bromide double staining based fluorescence microscopy; format: functional
K562 [18] = assay: Genotoxicity in human K562 cells assessed as increase in DNA damage at cytotoxic IC50 incubated for 72 hrs by comet assay; format: toxicity, cell-based; settings: k562, 72 h
Outline: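 Modified alkaline comet assay: cells set in agarose on slides, electrophoresed horizontally, stained with ethidium bromide and imaged by fluorescence microscopy. 50 comets scored per sample; mean tail moment used as the DNA-damage measure.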

K562 [19] = assay: Induction of necrosis in human K562 cells incubated for 24 hrs by annexin V FITC and propidium iodide staining based flow cytometry relative to control; format: functional; parameters: concentration or dose not given beside the values
HL-60 [20] = assay: Potency index, ratio of tiazofurin IC50 to compound IC50 for cytotoxicity against human HL60 cells incubated for 72 hrs by MTT assay; format: functional
HL-60 [21] = assay: Potency index, ratio of doxorubicin IC50 to compound IC50 for cytotoxicity against human HL60 cells incubated for 72 hrs by MTT assay; format: functional
Raji [22] = assay: Potency index, ratio of tiazofurin IC50 to compound IC50 for cytotoxicity against human Raji cells incubated for 72 hrs by MTT assay; format: functional
K562 [23] = assay: Cell cycle arrest in human K562 cells assessed as accumulation in G2/M phase incubated for 24 hrs by propidium iodide staining based flow cytometry (reference value: 14.29%); format: functional; outline: as §1
K562 [24] = assay: Cell cycle arrest in human K562 cells assessed as accumulation in S phase incubated for 24 hrs by propidium iodide staining based flow cytometry (reference value: 48.38%); format: functional; outline: as §1
K562 [25] = assay: Cell cycle arrest in human K562 cells assessed as accumulation in G0/G1 phase incubated for 24 hrs by propidium iodide staining based flow cytometry (reference value: 36.28%); format: functional; outline: as §1
K562 [26] = assay: Cell cycle arrest in human K562 cells assessed as accumulation in sub-G1 phase incubated for 24 hrs by propidium iodide staining based flow cytometry (reference value: 1.05%); format: functional; outline: as §1
K562 [27] = assay: Cell cycle arrest in human K562 cells assessed as decrease in cell accumulation at G2/M phase incubated for 72 hrs by propidium iodide staining based flow cytometry relative to tiazofurin; format: functional; outline: as §1
K562 [28] = assay: Antiproliferative activity against human K562 cells assessed as reduction in cell growth incubated for 72 hrs by MTT assay; format: functional, cell-based; settings: K562, 72 h
Outline: (§4)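 Colorimetric MTT assay on human tumour lines K562 (chronic myeloid leukemia), HL-60 (promyelocytic leukemia), Jurkat (T cell leukemia), Raji (Burkitt's lymphoma), HT-29 (colorectal adenocarcinoma), HeLa (cervix adenocarcinoma) and normal lung fibroblast MRC-5; cells exposed to compounds for 72 h.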

HL-60 [29] = assay: Antiproliferative activity against human HL60 cells assessed as reduction in cell growth incubated for 72 hrs by MTT assay; format: functional, cell-based; settings: HL-60, 72 h
Outline: (§5)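 Colorimetric MTT assay on human tumour lines K562 (chronic myeloid leukemia), HL-60 (promyelocytic leukemia), Jurkat (T cell leukemia), Raji (Burkitt's lymphoma), HT-29 (colorectal adenocarcinoma), HeLa (cervix adenocarcinoma) and normal lung fibroblast MRC-5; cells exposed to compounds for 72 h. IC50 taken as concentration giving 50% growth inhibition versus untreated control.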

Jurkat [30] = assay: Antiproliferative activity against human Jurkat cells assessed as reduction in cell growth incubated for 72 hrs by MTT assay; format: functional, cell-based; outline: as §5
Raji [31] = assay: Antiproliferative activity against human Raji cells assessed as reduction in cell growth incubated for 72 hrs by MTT assay; format: functional, cell-based; outline: as §4
HT-29 [32] = assay: Antiproliferative activity against human HT-29 cells assessed as reduction in cell growth incubated for 72 hrs by MTT assay; format: functional, cell-based; settings: HT-29, 72 h; outline: as §5
HeLa [33] = assay: Antiproliferative activity against human HeLa cells assessed as reduction in cell growth incubated for 72 hrs by MTT assay; format: functional, cell-based; outline: as §5
MRC5 = assay: Cytotoxicity against human MRC5 cells assessed as reduction in cell viability incubated for 72 hrs by MTT assay; format: cell-based; settings: MRC5, 72 h; outline: as §4
Jurkat [34] = assay: Potency index, ratio of tiazofurin IC50 to compound IC50 for cytotoxicity against human Jurkat cells incubated for 72 hrs by MTT assay; format: functional
Jurkat [35] = assay: Potency index, ratio of doxorubicin IC50 to compound IC50 for cytotoxicity against human Jurkat cells incubated for 72 hrs by MTT assay; format: functional
Raji [36] = assay: Potency index, ratio of doxorubicin IC50 to compound IC50 for cytotoxicity against human Raji cells incubated for 72 hrs by MTT assay; format: functional
HT-29 [37] = assay: Potency index, ratio of tiazofurin IC50 to compound IC50 for cytotoxicity against human HT-29 cells incubated for 72 hrs by MTT assay; format: functional
HT-29 [38] = assay: Potency index, ratio of doxorubicin IC50 to compound IC50 for cytotoxicity against human HT-29 cells incubated for 72 hrs by MTT assay; format: functional
HeLa [39] = assay: Potency index, ratio of doxorubicin IC50 to compound IC50 for cytotoxicity against human HeLa cells incubated for 72 hrs by MTT assay; format: functional

| SMILES | Activity (K562 [1]) [%] | Activity (K562 [5]) [%] | Activity (K562 [6]) [%] | Activity (K562 [7]) [%] | Activity (K562 [8]) [%] | Activity (K562 [9]) [%] | Activity (K562 [10]) [%] | Activity (K562 [11]) [%] | Activity (K562 [12]) [%] | Activity (K562 [13]) [%] | Activity (K562 [14]) [%] | Activity (K562 [15]) [%] | Activity (K562 [16]) [%] | Activity (K562 [17]) | Activity (K562 [18]) | Activity (K562 [19]) [%] | Activity (K562 [23]) [%] | Activity (K562 [24]) [%] | Activity (K562 [25]) [%] | Activity (K562 [26]) [%] | other results |
| --- | --- | --- | --- | --- | --- | --- | --- | --- | --- | --- | --- | --- | --- | --- | --- | --- | --- | --- | --- | --- | --- |
| NC(=O)c1csc([C@@H]2O[C@H](CO)[C@H](O)[C@H]2O)n1 | 11.28 | 11.6 | 32.94 | 41.86 | 13.6 | 16.69 | 21.08 | 436.51 | 180.18 | 4433.8 | 230.09 | 665.4 | 552.68 | Active | Toxic | 5.36 | 8.45 | 51 | 38.15 | 2.39 | Ratio IC50 (K562 [2]): 2 - 48; Ratio IC50 (HeLa [3]): 2 - 48; Ratio IC50 (K562 [4]): 2; Ratio IC50 (HL-60 [20]): 2 - 48; Ratio IC50 (HL-60 [21]): 7; Ratio IC50 (Raji [22]): 2 - 48; fold change (FC) (K562 [27]): 2 - 2.4 |
| CC(=O)N[C@@H]1[C@@H](O)[C@H](c2nc(C(N)=O)cs2)O[C@@H]1CO | 27.17 | 13.22 | 41.58 | 43.3 | 1.9 | 10.14 | 14.11 | 274.16 | 126.68 | 432.96 | 87.05 | 336.99 | 364.31 | Active | Toxic | 8.55 | 4.47 | 49.42 | 36.27 | 9.84 | pIC50 (K562 [28]): 6.47; pIC50 (HL-60 [29]): 5.42; pIC50 (Jurkat [30]): 8.14; pIC50 (Raji [31]): 8.41; pIC50 (HT-29 [32]): 6.59; pIC50 (HeLa [33]): < 4.00; pIC50 (MRC5): 4.37; Ratio IC50 (Jurkat [34]): 5; Ratio IC50 (Jurkat [35]): 4; Ratio IC50 (Raji [22]): 1353 - 1354; Ratio IC50 (Raji [36]): 764; fold change (FC) (K562 [27]): 2 - 2.4 |
| NC(=O)c1csc([C@@H]2O[C@H](CO)[C@H](N)[C@H]2O)n1 | 6.35 | 13.77 | 32.99 | 40.45 | 12.78 | 34.37 | 20.43 | 164.9 | 240.62 | 1465.64 | 172.46 | 84.76 | 104.95 | Active | Toxic | -0.99 | 4.72 | 35.75 | 55.65 | 3.87 | pIC50 (K562 [28]): 7.46; pIC50 (HL-60 [29]): 5.03; pIC50 (Jurkat [30]): 8.44; pIC50 (Raji [31]): 5.41; pIC50 (HT-29 [32]): 8.30; pIC50 (HeLa [33]): 7.92; pIC50 (MRC5): < 4.00; Ratio IC50 (K562 [2]): 11 - 318; Ratio IC50 (Jurkat [34]): 11 - 318; Ratio IC50 (HT-29 [37]): 11 - 318; Ratio IC50 (HeLa [3]): 11 - 318; Ratio IC50 (K562 [4]): 5 - 30; Ratio IC50 (Jurkat [35]): 5 - 30; Ratio IC50 (HT-29 [38]): 5 - 30; Ratio IC50 (HeLa [39]): 5 - 30; fold change (FC) (K562 [27]): 2 - 2.4 |
